A short description of test [1]: inhibitors of TNFa-induced NFkB p65 translocation, primary screen, imaging, HUVEC, MLSMR starter and 10KST1 sets (AID 438;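 active = inhibition above 20% together with a positive visual image hit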;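 note: compound added about 3h40 before a 20 min TNFalpha stimulation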;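 for inhibition: signal is the nuclear over cytoplasmic p65 intensity ratio per well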). The following applies: HUVEC TNFa-induced p65 nuclear translocation; cell count: measured here: nuclei count (cytotoxicity indicator), at 2.08 µM; inhibition: at 2 µM, stronger effect = higher value, 0% TNFa-plus-vehicle, 100% no-TNFa wells.
The nature of test [2]: inhibitors of mutant huntingtin aggregation, primary screen, imaging, exon1htt(103Q)mCFP cells, high-content imaging (AID 483).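 For nuclei count: percent of the per-plate median nuclei count of sample wells.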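 Note: compound exposure lasted 3 days before fixation.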 The settings on record: exon1htt(103Q)mCFP cell line, aggregate imaging, at 2 µM; inhibition of aggregation: stronger effect = higher value; nuclei count: measured here: cell count, toxicity.
Test [3] is described as follows: inhibitors of E-selectin induction by TNFa, primary screen, imaging, HUVEC, immunofluorescence, MLSMR starter and 10KST1 sets (AID 487;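 active = visually confirmed hit in the image check and inhibition above 20%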;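 for inhibition: signal is fraction of cell area covered by stained E-selectin grains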;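 for nuclei count: 100% = median nuclei count of all wells on the same plate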). The settings on record: HUVEC TNFalpha-induced E-selectin immunofluorescence imaging, at 2 µM; inhibition: stronger effect = higher value; nuclei count: measured here: cell number, toxicity.
The target of test [4] is Voltage-gated potassium channel subunit beta-2 (Rattus norvegicus) (UniProt P62483). As to the kind of experiment: KvBeta enzyme negative modulators, primary screen, biochemical, NADPH fluorescence (AID 622;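 active = fluorescence slope higher than the sample average by over 3 SD, cut at about -0.22 in these data, passing the limit was not always enough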;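 note: slope of raw intensity against log time taken from 70 to 1610 s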). The following applies: recombinant KvBeta, 4-cyanobenzaldehyde reduction, at 10 µM, stronger effect = higher value.
For test [5] the target is unchanged. As to the kind of experiment: KvBeta positive modulators, primary screen, biochemical, NADPH fluorescence (AID 623;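 active = NADPH fluorescence slope more negative than the mean of all samples by about 3 SD, 99.7% confidence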;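 note: fluorescence intensity change per second fitted from 20 to 320 s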). The settings on record: Recombinant KvBeta, NADPH fluorescence decrease slope, 10 min; at 10 µM; stronger effect = lower value.
Test [6] deals with Muscarinic acetylcholine receptor M4 (Homo sapiens) (UniProt P08173). As to the kind of experiment: compounds altering M4/GIRK thallium flux, either direction, primary screen, M4 allosteric agonist project, cell-based, HEK293 M4/GIRK, BTC-AM (AID 625;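 active = fluorescence slope after compound addition differing from the mean of all tested samples at 99.7% confidence, mostly higher but some lower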;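 note: thallium influx through GIRK channels coupled to M4 in HEK293 cells with BTC-AM dye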). The settings on record: at 10 µM, actives lie on both sides. In short, it runs like this:
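assay system = HEK293 cells with M4 receptor and GIRK channels | medium = pH 7.3 thallium assay buffer | doses = 10 µM final, single point | timing = cells overnight at 37 °C, BTC-AM loading 1 h, reads 2 min total | signal = BTC-AM fluorescence, 1 Hz kinetic reads | read-out = post-addition slope, 15–24 s, of baseline-normalized fluorescence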

A short description of test [7]: inhibitors of Sendai virus-induced IRF3 signaling, primary screen, TLR/RLR signaling modifier project, cell-based, Sendai virus stimulus, luciferase, 10K MLSCN set (AID 602276;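 active = inhibition at or above 50% at 10 µM; inactive = inhibition below 50%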;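 note: firefly luciferase from ISG56 promoter only with Renilla not read in this screen; 0% = Sendai virus plus DMSO and 100% = medium plus DMSO without virus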). The following applies: HEK293 RL24 IRF3 luciferase reporter, at 10 µM, stronger effect = higher value. Background: A reporter such as luciferase makes a cellular process visible.
The nature of test [8]: inhibitors of poly I:C-induced TLR3 signaling, primary screen, cell-based, poly I:C stimulus, luciferase, 10K MLSCN set (AID 602277;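 active = inhibition of the reporter signal at or above 50%; inactive = inhibition below 50%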). The following applies: HEK293-TLR3 RL24 IRF3 luciferase reporter, at 10 µM, stronger effect = higher value.

Active and inactive are the calls of the source.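 Rule for the calls, unless noted: active = visual image review flags a hit and inhibition of aggregation exceeds 20%; inconclusive = visual hit but inhibition at or below 20%; inactive = no hit on visual image review.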

Voltage-gated potassium channel subunit beta-2 (Rattus norvegicus), sequence (P62483 whole entry, looked up): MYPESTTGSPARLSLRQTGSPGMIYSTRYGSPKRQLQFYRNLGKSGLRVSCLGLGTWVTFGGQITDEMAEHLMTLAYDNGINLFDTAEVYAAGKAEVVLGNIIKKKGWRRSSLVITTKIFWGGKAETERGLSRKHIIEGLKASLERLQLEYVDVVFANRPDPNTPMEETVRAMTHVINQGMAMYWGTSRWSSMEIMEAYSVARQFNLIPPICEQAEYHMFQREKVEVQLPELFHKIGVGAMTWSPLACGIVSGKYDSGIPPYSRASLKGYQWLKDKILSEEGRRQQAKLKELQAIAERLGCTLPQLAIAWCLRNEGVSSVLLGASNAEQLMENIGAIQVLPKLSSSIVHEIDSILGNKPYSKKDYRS
Muscarinic acetylcholine receptor M4 (Homo sapiens), sequence (P08173 whole entry, looked up): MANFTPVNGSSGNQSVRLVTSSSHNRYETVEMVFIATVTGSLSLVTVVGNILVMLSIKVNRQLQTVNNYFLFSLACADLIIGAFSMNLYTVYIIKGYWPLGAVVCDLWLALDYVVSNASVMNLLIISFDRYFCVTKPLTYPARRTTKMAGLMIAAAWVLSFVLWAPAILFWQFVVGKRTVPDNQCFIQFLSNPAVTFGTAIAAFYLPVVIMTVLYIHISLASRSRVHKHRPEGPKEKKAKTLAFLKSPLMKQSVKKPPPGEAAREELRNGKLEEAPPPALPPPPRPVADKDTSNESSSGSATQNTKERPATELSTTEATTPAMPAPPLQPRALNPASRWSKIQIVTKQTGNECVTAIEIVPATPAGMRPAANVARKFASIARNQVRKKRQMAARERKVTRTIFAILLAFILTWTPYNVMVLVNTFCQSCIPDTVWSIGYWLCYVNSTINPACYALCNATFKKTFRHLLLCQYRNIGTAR

As a reminder, the inhibition is the change of the read-out against control, counted positive when it falls. As for `O=C(CSc1nnc(-c2cccnc2)o1)OC1CCCCC1`, the cell count in test [1] came out at 695. The inhibition in test [1] was -3.9% (inactive); in test [3], -54.6% (inactive); in test [7], 15.3% (inactive); in test [8] it was 16.2% (inactive). Moreover, the inhibition of aggregation in test [2] was 22.6% (inactive). Also, the values for the nuclei count in test [2] and in test [3] were 95.8% and 126%, respectively. Also, the fluorescence slope in test [4] is -0.517 (inactive); in test [6], 0.0051 (inactive). Further, the NADPH fluorescence slope in test [5] is 3.9e-05 (inactive).
In the case of `Cc1cc(=O)oc2cc(OCC(=O)OCc3nnc(-c4ccccc4)o3)ccc12`, the cell count in test [1] came out at 527. Besides, the inhibition is -7.7% (inactive) in test [1], -10.9% (inactive) in test [3], 6.17% (inactive) in test [7] and 7.89% (inactive) in test [8]. The inhibition of aggregation in test [2] was 5.8% (inactive). Moreover, the figures for the nuclei count in test [2] and in test [3] were 123% and 121%, respectively. The fluorescence slope in test [4] was -0.399 (inactive); in test [6], 0.00584 (inactive). Also, the NADPH fluorescence slope in test [5] was 2.8e-05 (inactive).
For `COc1cc(OC)cc(C(=O)N2CCN(C(=O)c3ccc(OC)c(OC)c3)CC2)c1`, in test [1], the cell count is 358. Besides, the inhibition was -2% (inactive) in test [1], -20.6% (inactive) in test [3], 4.07% (inactive) in test [7] and 14.7% (inactive) in test [8]. In addition, the inhibition of aggregation in test [2] is -5.3% (inactive). Also, the nuclei count in test [2] is 126%; in test [3], 89.3%. Besides, the fluorescence slope in test [4] is -0.603 (inactive); in test [6], 0.00572 (inactive). For the same molecule, the NADPH fluorescence slope in test [5] was 3.5e-06 (inactive).
Turning to `CCCc1cn(S(=O)(=O)c2ccc(OC)cc2OC)nc1N`, the cell count in test [1] is 364. The inhibition in test [1] was -8.7% (inactive); in test [3], -38.9% (inactive); in test [7], -0.283% (inactive); in test [8], 5.1% (inactive). For the same molecule, the inhibition of aggregation in test [2] is 7.3% (inactive). The nuclei count in test [2] is 100%; in test [3], 119%. Further, the fluorescence slope was -0.537 (inactive) in test [4] and 0.00411 (inactive) in test [6]. The NADPH fluorescence slope in test [5] was -3.9e-05 (inactive).
Consider `O=C(Nc1ccccc1)N(Cc1cccnc1)Cc1ccco1`, for which the cell count in test [1] stood at 335. For the same molecule, the inhibition in test [1] was -0.7% (inactive); in test [3], -36.9% (inactive); in test [7], 18.2% (inactive); in test [8], 14.3% (inactive). The inhibition of aggregation in test [2] is 5.9% (inactive). In addition, the nuclei count in test [2] turned out to be 97.2%; in test [3], 103%. The fluorescence slope in test [4] was -0.463 (inactive); in test [6], 0.00427 (inactive). Also, the NADPH fluorescence slope in test [5] is -3.6e-05 (inactive).
In the case of `COC(=O)C1=C(C)OC(N)=C(C#N)C1c1ccccc1` (centres undefined), the cell count in test [1] was 428. Also, the inhibition was 1.7% (inactive) in test [1], -73.1% (inactive) in test [3], 11.5% (inactive) in test [7] and 16.7% (inactive) in test [8]. The inhibition of aggregation in test [2] is 5.6% (inactive). The nuclei count in test [2] came out at 114%; in test [3], 116%. Besides, the fluorescence slope in test [4] is -0.568 (inactive); in test [6], 0.0048 (inactive). Further, in test [5], the NADPH fluorescence slope was -6.5e-06 (inactive).
As for `O=C(COC(=O)c1ccc(Br)o1)Nc1ccc(S(=O)(=O)N2CCCC2)cc1`, in test [1], the cell count was 619. Besides, the inhibition in test [1] was -3.6% (inactive); in test [3], -150% (inactive); in test [7], 12.4% (inactive); in test [8], 11.3% (inactive). Also, in test [2], the inhibition of aggregation was -10.1% (inactive). Moreover, the nuclei count was 117% in test [2] and 130% in test [3]. Further, the fluorescence slope is -0.208 (inactive) in test [4] and 0.00525 (inactive) in test [6]. Also, the NADPH fluorescence slope in test [5] is -2e-05 (inactive).
For the molecule `O=C1CC(c2ccc(S(=O)(=O)N3CCN(c4ccccc4)CC3)cc2)CN1` (centres undefined), the cell count in test [1] turned out to be 426. The inhibition in test [1] was 0.3% (inactive); in test [3] it was 75.6% (active); in test [7], 5.45% (inactive); in test [8] it was 14.5% (inactive). Moreover, in test [2], the inhibition of aggregation is 7.2% (inactive). For the same molecule, the nuclei count was determined as 102% in test [2] and 44.2% in test [3]. Also, the fluorescence slope is -0.289 (inactive) in test [4] and 0.00584 (inactive) in test [6]. The NADPH fluorescence slope in test [5] is -4.6e-05 (inactive).
Consider `Cc1onc(-c2ccccc2)c1C(=O)N1CCCSC1=Nc1ccccc1`, for which the cell count in test [1] turned out to be 665. Moreover, the inhibition in test [1] is 6.5% (inactive); in test [3] it was 29.1% (inactive); in test [7] it was 10.2% (inactive); in test [8], 31.9% (inactive). In addition, the inhibition of aggregation in test [2] is 12.6% (inactive). The values for the nuclei count in test [2] and in test [3] were 110% and 79.6%, respectively. Also, the fluorescence slope is -0.567 (inactive) in test [4] and 0.00639 (inactive) in test [6]. The NADPH fluorescence slope in test [5] was -5.7e-05 (inactive).
Take `O=C(CCN1CCOCC1)Nc1cccc(Br)c1`: in test [1], the cell count was 354. Also, the inhibition in test [1] is -5.1% (inactive); in test [3] it was -70.3% (inactive); in test [7], 16.1% (inactive); in test [8], 15.9% (inactive). The inhibition of aggregation in test [2] was -9.3% (inactive). In addition, the results for the nuclei count in test [2] and in test [3] were 134% and 125%, respectively. Besides, the fluorescence slope in test [4] is -0.409 (inactive); in test [6], 0.00691 (inactive). Besides, in test [5], the NADPH fluorescence slope was 9.1e-05 (inactive).
As for `CCCC(=O)Nc1ccc(NC(=O)C2CC2)cn1`, in test [1], the cell count was 471. Besides, the inhibition in test [1] is -17.9% (inactive); in test [3] it was -79.6% (inactive); in test [7], 14.1% (inactive); in test [8] it was -13.6% (inactive). Besides, the inhibition of aggregation in test [2] is -28.9% (inactive). Further, the results for the nuclei count in test [2] and in test [3] were 99.8% and 112%, respectively. The fluorescence slope in test [4] is -0.527 (inactive); in test [6] it was 0.00449 (inactive). Besides, the NADPH fluorescence slope in test [5] was 1.9e-05 (inactive).
With `Cc1cc(C)c2c(n1)nn1c(N3CCN(c4ccccc4C)CC3)cc(C)nc21`, the cell count in test [1] stood at 420. Moreover, the inhibition in test [1] was -11.8% (inactive); in test [3] it was -52.8% (inactive); in test [7], -4.5% (inactive); in test [8], -6.94% (inactive). The inhibition of aggregation in test [2] was -116% (inactive). Further, the nuclei count was found to be 81% in test [2] and 110% in test [3]. Further, the fluorescence slope in test [4] is -0.447 (inactive); in test [6] it was 0.00576 (inactive). In addition, the NADPH fluorescence slope in test [5] was 1.5e-05 (inactive).
Take `CC(=O)c1cc(C#N)c(SCC(=O)OC(C)C)nc1C`: the cell count in test [1] worked out at 464. The inhibition in test [1] is -5.3% (inactive); in test [3] it was -22.4% (inactive); in test [7] it was 9.07% (inactive); in test [8] it was -11% (inactive). Moreover, the inhibition of aggregation in test [2] was -14.7% (inactive). The nuclei count came out at 118% in test [2] and 121% in test [3]. Moreover, the fluorescence slope in test [4] is -0.26 (inactive); in test [6], 0.00594 (inactive). In addition, in test [5], the NADPH fluorescence slope is -2.7e-05 (inactive).
Turning to `CS(=O)(=O)Nc1ccc(C(=O)NCCc2ccccc2)cc1`, the cell count in test [1] was 342. Also, the inhibition is -2% (inactive) in test [1], -69% (inactive) in test [3], -13.2% (inactive) in test [7] and -40.3% (inactive) in test [8]. Besides, in test [2], the inhibition of aggregation is -9.2% (inactive). The nuclei count in test [2] came out at 108%; in test [3], 125%. For the same molecule, the fluorescence slope was -0.535 (inactive) in test [4] and 0.00454 (inactive) in test [6]. For the same molecule, in test [5], the NADPH fluorescence slope is -1.7e-06 (inactive).

The values above are taken from PubChem BioAssay.
